This note sets out measurements from ChEMBL document CHEMBL4425113, “Chromenopyrazole, a Versatile Cannabinoid Scaffold with in Vivo Activity in a Model of Multiple Sclerosis” (J Med Chem, 2016).

What is called Ki is a measure of affinity in units of concentration, obtained from inhibition or displacement. A higher Ki goes with weaker binding. In general, EC50 refers to the concentration needed to bring the measured effect to its halfway point. What is called Emax is the greatest response seen or fitted, relative to the assay's reference. The IC50 is the concentration at which inhibition is half-maximal.

The target of data set [1] is T1, Cannabinoid receptor 1 (Homo sapiens, UniProt P21554). In words: biochemical. The data set is classed as cell-based, HEK293.
Data set [2] deals with T2, Cannabinoid receptor 2 (Homo sapiens, UniProt P34972). In words: Displacement of [3H]-CP55940 from human CB2 receptor expressed in HEK293 cell membranes after 90 mins by liquid scintillation counting method. In general terms: Displacement assays read how much labelled ligand stays bound in the presence of the test substance.
Data set [3] is filed under the species Homo sapiens. As to the kind of experiment: Selectivity ratio of Ki for human CB1 receptor to Ki for human CB2 receptor. An outline of the steps: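 Membranes from cells transfected with hCB1 (8 μg/well; Tris 50 mM, MgCl2 5 mM, EDTA 2.5 mM, BSA 0.5 mg/mL, pH 7.4) or hCB2 (4 μg/well; EGTA 2.5 mM, BSA 1 mg/mL, pH 7.5); [3H]CP55940, 90 min at 30 °C. […] Nonspecific binding 10 μM WIN55212-2; GF/C filtration, scintillation; ≥3 experiments in triplicate.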

The target of data set [4] is T2, Cannabinoid receptor 2. As to the kind of experiment: Antagonist activity at human CB2 receptor expressed in HEK293 cell membranes assessed as inhibition of CP55940-mediated suppression of forskolin-stimulated cAMP accumulation at 200 nM after 60 mins by HTRF assay. The data set is classed as functional, cell-based. (In general: Cyclic AMP is a second messenger, typically raised through Gs and lowered through Gi signalling.)

Data set [5] in a line: Binding affinity to PDEA modified AGP (unknown origin) at 40 uM by surface plasmon resonance method. The data set is classed as ADME. To be noted: human, isolated protein. For orientation: Surface plasmon resonance follows binding to a sensor surface in real time, without labels.
Data set [6] concerns the target T2, Cannabinoid receptor 2. In words: Antagonist activity at human CB2 receptor expressed in HEK293 cell membranes assessed as inhibition of CP55940-mediated suppression of forskolin-stimulated cAMP accumulation at 1 uM after 60 mins by HTRF assay. Type of data set: functional, cell-based.
The species entered for data set [7] is Homo sapiens. In words: Selectivity ratio of Ki for human CB2 receptor to Ki for human CB1 receptor.
Data set [8] addresses T2, Cannabinoid receptor 2. In words: Partial agonist activity at human CB2 receptor expressed in HEK293 cell membranes assessed as inhibition of forskolin-stimulated cAMP accumulation at 200 nM after 60 mins by HTRF assay. The data set is classed as functional, cell-based. In short, it runs like this: (§1)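 HEK293 cells stably expressing hCB2, 5.000 cells/well, forskolin-stimulated; Lance-Ultra TR-FRET cAMP kit, 60 min room temperature with HTRF reagents; 665/620 nm ratio converted to cAMP via standard curve; forskolin level set to 100%.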

The target of data set [9] is T2, Cannabinoid receptor 2. As to the kind of experiment: Partial agonist activity at human CB2 receptor expressed in HEK293 cell membranes assessed as inhibition of forskolin-stimulated cAMP accumulation at 1 uM after 60 mins by HTRF assay. The data set is classed as functional, cell-based. An outline of the steps: as §1
Data set [10] concerns the target T1, Cannabinoid receptor 1. In words: Agonist activity at human CB1 receptor expressed in HEK293 cell membranes assessed as induction of [35S]-GTPgammaS binding after 60 mins by liquid scintillation spectrometric method. Type of data set: functional.
Data set [11] addresses T2, Cannabinoid receptor 2. As to the kind of experiment: Agonist activity at human CB2 receptor expressed in HEK293 cell membranes assessed as inhibition of forskolin-stimulated cAMP accumulation at 200 nM after 60 mins by HTRF assay. Type of data set: functional, cell-based. In short, it runs like this: as §1
For data set [12], the target named is T2, Cannabinoid receptor 2. In words: Agonist activity at human CB2 receptor expressed in HEK293 cell membranes assessed as inhibition of forskolin-stimulated cAMP accumulation at 1 uM after 60 mins by HTRF assay. Type of data set: functional, cell-based. An outline of the steps:
as §1

Data set [13] concerns the target T2, Cannabinoid receptor 2. As to the kind of experiment: Agonist activity at human CB2 receptor expressed in HEK293 cell membranes assessed as inhibition of forskolin-stimulated cAMP accumulation after 60 mins by HTRF assay. The data set is classed as functional, cell-based.
The target in data set [14] is T2, Cannabinoid receptor 2. As to the kind of experiment: Agonist activity at human CB2 receptor expressed in HEK293 cell membranes assessed as induction of [35S]-GTPgammaS binding after 60 mins by liquid scintillation spectrometric method. Type of data set: functional.
A further data set relates to Mus musculus. In words: Antiinflammatory activity in TMEV-induced SJL/J mouse demyelinating disease model assessed as reduction of microglial activation by measuring […] in Iba-1 expression at 5 mg/kg, ip administered for 7 days by fluorescence assay. Type of data set: functional, organism-based. In short, it runs like this:
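Female SJL/J mice, 12 weeks, inoculated intracerebrally (right hemisphere) with TMEV DA strain; sham get vehicle. Compound 5 mg/kg i.p. daily for 7 days, vehicle 10% DMSO in PBS. Perfused brains PFA-fixed; sections stained anti-Iba1 (1:1,000) plus Alexa secondary; confocal fluorescence intensity, 6 sections/animal, ≥5 animals/group; Kruskal–Wallis test.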

The structures appear in SMILES notation. Activity calls are given as the source filed them. The calls are words filed in the database; no cut-off is given here.

T1 sequence (P21554 whole entry): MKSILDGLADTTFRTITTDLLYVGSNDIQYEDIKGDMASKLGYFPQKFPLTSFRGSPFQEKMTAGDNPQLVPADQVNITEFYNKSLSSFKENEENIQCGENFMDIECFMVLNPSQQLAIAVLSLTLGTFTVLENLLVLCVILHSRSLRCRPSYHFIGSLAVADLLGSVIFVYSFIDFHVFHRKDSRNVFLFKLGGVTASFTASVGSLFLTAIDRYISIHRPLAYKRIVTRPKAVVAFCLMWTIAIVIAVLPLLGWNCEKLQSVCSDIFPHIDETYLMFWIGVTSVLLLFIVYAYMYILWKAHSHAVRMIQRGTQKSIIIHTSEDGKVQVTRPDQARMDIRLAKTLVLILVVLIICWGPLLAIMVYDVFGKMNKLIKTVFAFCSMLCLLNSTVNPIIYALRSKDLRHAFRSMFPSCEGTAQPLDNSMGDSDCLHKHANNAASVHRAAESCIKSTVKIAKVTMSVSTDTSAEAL
T2 sequence (P34972 whole entry): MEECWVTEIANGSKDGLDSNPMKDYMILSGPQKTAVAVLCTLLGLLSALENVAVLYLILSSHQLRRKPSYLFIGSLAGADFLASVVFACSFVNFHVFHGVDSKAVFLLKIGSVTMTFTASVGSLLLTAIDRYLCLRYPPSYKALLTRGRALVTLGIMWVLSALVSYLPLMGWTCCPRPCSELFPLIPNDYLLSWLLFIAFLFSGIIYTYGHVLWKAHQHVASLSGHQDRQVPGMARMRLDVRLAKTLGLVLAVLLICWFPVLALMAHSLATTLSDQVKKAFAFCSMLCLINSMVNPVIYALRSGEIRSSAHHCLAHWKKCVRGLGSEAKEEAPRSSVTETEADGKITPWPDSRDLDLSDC

For `CCCCCCC(C)(C)c1cc(OC)c2c(c1)OC(C)(C)c1cn(C)nc1-2`, the results for the inhibition constant Ki at Cannabinoid receptor 1 [1] and on Cannabinoid receptor 2 [2] were 4160 nM and 66.4 nM, respectively. In addition, the Ratio Ki in the data set listed under Homo sapiens [3] was determined as 62.6. Moreover, the inhibition result at Cannabinoid receptor 2 [4] was “inactive”. The PB result in data set [5] is “Active”.
Take `CCCCCCC(C)(C)c1cc(OCCCO)c2c(c1)OC(C)(C)c1cn(CC)nc1-2`: the inhibition constant Ki on Cannabinoid receptor 1 [1] is over 40000 nM; on Cannabinoid receptor 2 [2] it was 97.4 nM. The Ratio Ki in the data set listed under Homo sapiens [3] was over 411. Moreover, the inhibition entry at Cannabinoid receptor 2 [6] is “Active”.
With `CCCCCCC(C)(C)c1cc(OCc2ccccc2)c2c(c1)OC(C)(C)c1cn[nH]c1-2`, the inhibitory constant (Ki) at Cannabinoid receptor 1 [1] came to 22.4 nM; at Cannabinoid receptor 2 [2], 93.3 nM. The Ratio Ki in the data set filed under Homo sapiens [7] was determined as 4.2. The inhibition result at Cannabinoid receptor 2 [8] and at Cannabinoid receptor 2 [9] was “Active” each time. For the same compound, at Cannabinoid receptor 1 [10], the concentration giving a half-maximal response (EC50) turned out to be 191 nM.
Turning to `CCCCCCC(C)(C)c1cc(OC)c2c(c1)OC(C)(C)c1cnoc1-2`, the Ki at Cannabinoid receptor 1 [1] is over 40000 nM; on Cannabinoid receptor 2 [2] it was 12.8 nM. The Ratio Ki in the data set filed under Homo sapiens [3] was over 3100. For the same compound, the inhibition entry at Cannabinoid receptor 2 [11] and at Cannabinoid receptor 2 [12] was “Active” each time. Besides, the Emax was determined as 101% at Cannabinoid receptor 2 [13] and 98% on Cannabinoid receptor 2 [14]. In addition, the IC50 on Cannabinoid receptor 2 [13] turned out to be 4.2 nM. For the same compound, the PB entry in data set [5] is on record as “Active”. Moreover, the outcome in the data set with Mus musculus was Active.
For the compound `CCCCCCC(C)(C)c1cc(O)c2c(c1)OC(C)(C)c1cnoc1-2`, the Ki at Cannabinoid receptor 1 [1] came out at 15.4 nM; at Cannabinoid receptor 2 [2], 5.3 nM. The Ratio Ki in the data set listed under Homo sapiens [3] is 2.9. Moreover, the inhibition entry on Cannabinoid receptor 2 [11] and at Cannabinoid receptor 2 [12] was “Active” in each case. Further, the Emax at Cannabinoid receptor 2 [13] was determined as 98%; on Cannabinoid receptor 2 [14], 114%. Further, the IC50 on Cannabinoid receptor 2 [13] amounted to 134 nM. Also, on Cannabinoid receptor 1 [10], the EC50 was determined as 15.8 nM. In addition, the PB result in data set [5] was “Active”.
Regarding `CCCCCCC(C)(C)c1cc(OCCO)c2c(c1)OC(C)(C)c1cn(C)nc1-2`, the inhibition constant Ki on Cannabinoid receptor 1 [1] worked out at 1090 nM; at Cannabinoid receptor 2 [2], 39.8 nM. Further, the Ratio Ki in the data set filed under Homo sapiens [3] stood at 27.2. The inhibition result at Cannabinoid receptor 2 [4] is “inactive”.
